Test results published in ChEMBL document CHEMBL2029296 (J Med Chem, 2012).
The source made the active and inactive calls. The calls are words filed in the database; no cut-off is given here.

Legend:
Adenosine receptor A3 = molecular target: T1, Adenosine receptor A3 (Homo sapiens, UniProt P0DMS8); assay: Displacement of [125I]AB-MECA from human A3 adenosine receptor expressed in CHO cell membrane; assay type: cell membranes
T1 sequence (P0DMS8 whole entry): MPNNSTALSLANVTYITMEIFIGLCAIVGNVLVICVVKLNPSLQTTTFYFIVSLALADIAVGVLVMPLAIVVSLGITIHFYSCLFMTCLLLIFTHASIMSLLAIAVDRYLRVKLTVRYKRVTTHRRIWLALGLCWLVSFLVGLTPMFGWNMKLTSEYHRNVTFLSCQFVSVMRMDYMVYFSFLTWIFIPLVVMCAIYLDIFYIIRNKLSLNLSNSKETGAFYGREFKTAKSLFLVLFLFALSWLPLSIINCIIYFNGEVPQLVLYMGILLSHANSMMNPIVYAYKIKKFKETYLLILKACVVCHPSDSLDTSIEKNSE

Adenosine receptor A2b = molecular target: T2, Adenosine receptor A2b (Homo sapiens, UniProt P29275); assay: Antagonist activity at human A2B receptor expressed in CHO cells assessed as inhibition of NECA-mediated cAMP accumulation; assay type: functional, cell-based
T2 sequence (P29275 whole entry): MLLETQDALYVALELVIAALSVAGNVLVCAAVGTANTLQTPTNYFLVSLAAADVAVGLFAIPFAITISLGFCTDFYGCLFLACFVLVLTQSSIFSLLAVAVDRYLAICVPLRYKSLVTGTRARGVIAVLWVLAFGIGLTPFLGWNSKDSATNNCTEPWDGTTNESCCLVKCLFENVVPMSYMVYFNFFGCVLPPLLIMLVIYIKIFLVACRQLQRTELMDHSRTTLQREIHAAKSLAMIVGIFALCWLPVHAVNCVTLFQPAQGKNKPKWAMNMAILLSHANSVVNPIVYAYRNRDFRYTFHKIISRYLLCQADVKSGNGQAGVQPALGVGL
How it was run: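 hA2B-expressing CHO cells, 48 h after plating, were preincubated 15 min at 37 °C in DMEM with ADA 1 U/mL and Ro20-1724 20 μM. Antagonist (1 nM–10 μM) was added for 15 min at 37 °C, then 100 nM NECA. Reaction stopped with 0.4 N HCl, lysate neutralized with 4 N KOH, and cAMP measured by competitive protein binding.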

Adenosine receptor A1 = molecular target: T3, Adenosine receptor A1 (Homo sapiens, UniProt P30542); assay: Displacement of [3H]DPCPX from human A1 adenosine receptor expressed in CHO cell membrane; assay type: cell membranes
T3 sequence (P30542 whole entry): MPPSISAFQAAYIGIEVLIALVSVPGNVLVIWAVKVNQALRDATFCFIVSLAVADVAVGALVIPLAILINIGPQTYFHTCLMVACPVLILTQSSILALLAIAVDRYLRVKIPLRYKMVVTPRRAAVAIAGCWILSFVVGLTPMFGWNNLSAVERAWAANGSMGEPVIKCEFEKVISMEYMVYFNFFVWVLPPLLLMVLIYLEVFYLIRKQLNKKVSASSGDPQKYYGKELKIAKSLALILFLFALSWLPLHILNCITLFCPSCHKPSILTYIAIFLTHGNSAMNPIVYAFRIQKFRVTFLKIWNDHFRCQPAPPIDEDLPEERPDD

Adenosine receptor A2a = Adenosine receptor A2a (Homo sapiens, UniProt P29274); assay: Displacement of [3H]NECA from human A2A adenosine receptor expressed in CHO cell membrane; assay type: cell membranes
[1] = molecular target: T4, Adenosine receptor A2b (Homo sapiens) (UniProt P29275); assay: Antagonist activity at A2B receptor in human Caco2 cells assessed as reversal of NECA-induced cell death at 0.1 to 50 nM after 24 hrs by MTS assay; assay type: functional, cell-based; settings: Caco-2
T4 sequence (whole entry): T2 sequence (P29275 whole entry)
How it was run: (§1)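 Caco-2 cells grown in DMEM with 10% FBS, 2 mM L-glutamine and penicillin/streptomycin at 37 °C, 5% CO2, seeded at 5000 cells/well. Next day, antagonist (0.1–50 nM) added, alone or 5 min before 100 nM NECA, for 24 h. Viability read by MTS formazan absorbance at 490 nm. Background subtracted, expressed as % untreated control, duplicate or triplicate, ≥3 experiments.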

[2] = molecular target: T4, Adenosine receptor A2b (Homo sapiens); assay: Induction of A2B receptor-mediated cell viability of human Caco2 cells assessed as cell survival at 0.1 to 50 nM after 24 hrs by MTS assay; assay type: cell-based; settings: Caco-2; how it was run: as §1

Sequence of Adenosine receptor A2a (P29274 whole entry): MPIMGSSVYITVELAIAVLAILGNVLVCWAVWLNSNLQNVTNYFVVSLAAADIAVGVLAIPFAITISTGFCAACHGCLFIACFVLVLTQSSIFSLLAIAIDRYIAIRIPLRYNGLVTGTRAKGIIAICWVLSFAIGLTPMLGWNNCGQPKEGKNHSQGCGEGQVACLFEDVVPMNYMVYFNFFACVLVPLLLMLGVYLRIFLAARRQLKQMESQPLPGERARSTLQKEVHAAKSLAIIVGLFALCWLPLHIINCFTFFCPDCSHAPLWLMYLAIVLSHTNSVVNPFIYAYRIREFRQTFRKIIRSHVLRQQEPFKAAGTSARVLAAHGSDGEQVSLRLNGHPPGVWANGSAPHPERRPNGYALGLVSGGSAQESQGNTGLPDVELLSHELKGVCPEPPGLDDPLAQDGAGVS

`O=c1c(-c2ccco2)nnc2n(-c3ccccc3)c3ccc(Cl)cc3n12` showed a Ki (Adenosine receptor A3) of over 1000 nM, an IC50 (Adenosine receptor A2b) of 7850 nM and a Ki (Adenosine receptor A1) of over 10000 nM. For the same compound, the Ki (Adenosine receptor A2a) was over 10000 nM and the inhibition [1] was “Active”.
With `Oc1c(-c2ccco2)nnc2nc3ccccc3n12` the Ki (Adenosine receptor A3) was over 1000 nM, the IC50 (Adenosine receptor A2b) was 15.3 nM and the Ki (Adenosine receptor A1) was 25 nM.
`Cn1c2ccccc2n2c(=O)c(-c3ccccc3)nnc12` gave a Ki (Adenosine receptor A3) of over 1000 nM, an IC50 (Adenosine receptor A2b) of 58 nM and a Ki (Adenosine receptor A1) of 62 nM. The Ki (Adenosine receptor A2a) was over 10000 nM.
With `O=c1c(-c2ccco2)nnc2n(-c3ccc(Cl)cc3)c3ccccc3n12` the Ki (Adenosine receptor A3) was 702 nM, the IC50 (Adenosine receptor A2b) was 2.11 nM and the Activity [2] was “inactive”. For the same compound, the Ki (Adenosine receptor A1) was over 10000 nM, the Ki (Adenosine receptor A2a) was 50.6 nM and the inhibition [1] was “Active”.
For `Cn1c2ccccc2n2c(=O)c(-c3ccco3)nnc12`, the Ki (Adenosine receptor A3) was over 1000 nM, the IC50 (Adenosine receptor A2b) was 20.4 nM and the Ki (Adenosine receptor A1) was 211 nM. The Ki (Adenosine receptor A2a) was 2610 nM.
For `O=c1c(-c2ccco2)nnc2n(Cc3ccccc3)c3ccccc3n12`, the Ki (Adenosine receptor A3) was over 1000 nM, the IC50 (Adenosine receptor A2b) was 10 nM and the Ki (Adenosine receptor A1) was over 10000 nM. The Ki (Adenosine receptor A2a) was 156 nM.
For `O=c1c(-c2ccccc2)nnc2n(-c3ccccc3)c3ccc(Cl)cc3n12`, the Ki (Adenosine receptor A3) was over 1000 nM, the IC50 (Adenosine receptor A2b) was 3.1 nM and the Activity [2] was “inactive”. For the same compound, the Ki (Adenosine receptor A1) was over 10000 nM, the Ki (Adenosine receptor A2a) was over 10000 nM and the inhibition [1] was “Active”.
With `O=c1c(-c2ccccc2)nnc2n(-c3ccc(Cl)cc3)c3ccccc3n12` the Ki (Adenosine receptor A3) was over 1000 nM, the IC50 (Adenosine receptor A2b) was 2.42 nM and the Activity [2] was “inactive”. The Ki (Adenosine receptor A1) was 1360 nM, the Ki (Adenosine receptor A2a) was over 10000 nM and the inhibition [1] was “Active”.
`O=c1c(-c2ccccc2)nnc2n(Cc3ccccc3)c3ccccc3n12` gave a Ki (Adenosine receptor A3) of over 1000 nM, an IC50 (Adenosine receptor A2b) of 54.3 nM and a Ki (Adenosine receptor A1) of 299 nM. For the same compound, the Ki (Adenosine receptor A2a) was over 10000 nM.
For `O=c1c(-c2ccco2)nnc2n(CCc3ccccc3)c3ccccc3n12`, the Ki (Adenosine receptor A3) was over 1000 nM, the IC50 (Adenosine receptor A2b) was 5.34 nM and the Ki (Adenosine receptor A1) was over 10000 nM. The Ki (Adenosine receptor A2a) was 15.8 nM.
`O=c1c(-c2ccco2)nnc2n(-c3ccccc3)c3ccccc3n12` gave a Ki (Adenosine receptor A3) of over 1000 nM, an IC50 (Adenosine receptor A2b) of 3200 nM and a Ki (Adenosine receptor A1) of over 10000 nM. For the same compound, the Ki (Adenosine receptor A2a) was 3280 nM and the inhibition [1] was “Active”.
`Oc1c(-c2ccccc2)nnc2nc3ccccc3n12` was tested, and the Ki (Adenosine receptor A3) was over 1000 nM, the IC50 (Adenosine receptor A2b) was 1.4 nM and the Activity [2] was “inactive”. The Ki (Adenosine receptor A1) was 728 nM and the inhibition [1] was “Active”.
`O=c1c(-c2ccccc2)nnc2n(-c3ccccc3)c3ccccc3n12` gave a Ki (Adenosine receptor A3) of over 1000 nM, an IC50 (Adenosine receptor A2b) of 15 nM and a Ki (Adenosine receptor A1) of 83 nM. It also gave a Ki (Adenosine receptor A2a) of over 10000 nM.
`O=c1c(-c2ccccc2)nnc2n(CCc3ccccc3)c3ccccc3n12` was tested, and the Ki (Adenosine receptor A3) was 328 nM, the IC50 (Adenosine receptor A2b) was 2.5 nM and the Activity [2] was “inactive”. The Ki (Adenosine receptor A1) was over 10000 nM, the Ki (Adenosine receptor A2a) was over 10000 nM and the inhibition [1] was “Active”.
